Measured values as given in the EternaBench riboswitch data.

Tested on: MS2 coat protein
Assay: apparent Kd, MS2 coat protein; higher = weaker binding; RNA-MaP array; FMN 200 µM where present
Procedure, shortened: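 Binding was read on Illumina sequencing-chip clusters where stalled E. coli RNA polymerase had transcribed each design. A titration of SNAP-549-labelled MS2 coat protein began at 0.7 or 1.5 nM and doubled to 3 µM, once without ligand and once with constant ligand, in 100 mM Tris-HCl pH 7.5, 80 mM KCl, 4 mM MgCl2, BSA, DTT, yeast tRNA and Tween-20. The apparent Kd is the median of filtered per-cluster binding-curve fits, based on green signal normalised to red-channel RNA signal and control-cluster median Fmax.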

[1] = designed as: ON switch for flavin mononucleotide, no ligand
[2] = ligand present: flavin mononucleotide, designed as: ON switch for flavin mononucleotide
[3] = designed as: OFF switch for flavin mononucleotide, no ligand
[4] = ligand present: flavin mononucleotide, designed as: OFF switch for flavin mononucleotide

Sequence | apparent Kd [1] | apparent Kd [2] | apparent Kd [3] | apparent Kd [4]
UUGGACGUCGUGGGAUAUGUAGGAUAUUCCUACAUGAGGAUCACCCAUGUUGACAUGGAAGAAGGACAGAAGGACGAUGUCCAU | 0.152 µM | 0.00555 µM |  | 
AGCUGUGGCCGAGGAUAUGCUACUUCAAUAACCGAAAUAUAAUCGGACAUGAGGAUCACCCAUGUAGAGAAGGCGGUCUCAGCA |  |  | 0.014 µM | 0.011 µM
GGAGCACAUAUAAACAUGAGGAUCACCCAUGUCAAAAGACAUGAGGAUAUGGAUCGGAAAACGAUCUAGAAGGCAUGGUGCUCC | 0.644 µM | 0.0295 µM |  | 
UGUCGGAGCAGAGGAUAUUACAUGAGGAUCACCCAUGUAUGAACCAAUAGCUGGAAACAGCAAUGUAAGAAGGCUGGUCCGACA |  |  | 0.0124 µM | 0.143 µM
AAUUCACAUGAGGAUCACCCAUGUCAGGAUAUGGUUACGCGGGUUUCGGUGCGUGUGGCCAGAAGGGACAGCUA |  |  | 0.065 µM | 0.0805 µM
AGGCCACAAGGAUAUACAUGAGGAUCACCCAUGUAGAAAGACGUGUGGUCAUGUUCGAGUAGAAGGUGUAGCGG |  |  | 0.0129 µM | 0.0127 µM
UUAGAGGAUUGAGGAUAUGCAGAGAGAUUAUGCGCGUCGCGCACAUGAGGAUCACCCAUGUAAGAGCAGAAGGUAACUAUGAUC |  |  | 0.0243 µM | 0.0218 µM
GCGGAACAUGAGGAUCACCCAUGUAUCCGAAAUAUGGACUCACAGGAUAUCCCGAGUUGCCAGUCGGAGAAGGGUGACUCCAGC | 0.0123 µM | 0.00809 µM |  | 
UUAGAAUUGUUAGGAUAUUAAUUAUUUUUUAGUAUGAUCUACAUGAGGAUCACCCAUGUUAAAUAUAAGAAGGAACGUUAUAUU |  |  | 0.0636 µM | 0.0636 µM
UUAAAUCAUGUAGGAUAUGCAUGGCGAAGCUACGCAGAAGGACAUGAGGAUCACCCAUGUUAUAGCGUCUGAGAACAGAUGCAA |  |  | 0.0828 µM | 0.264 µM
GGAGGGACAGCAGGAUAUGAGUGGGACGCACUGUGUACGCGGGUGUGGAUGUCAGAAGGGCUGACAUGAGGAUCACCCAUGUAA | 0.114 µM | 0.0554 µM |  | 
CGAACCCGAGGAUAUCGUAAACCCGACAUGAGGAUCACCCAUGUCAUCCUCACGGCGCCACGAGAAGGCGGUGUUU |  |  | 0.0565 µM | 0.16 µM
GAACUGAAGCAUAGCUUUAGUCGUACAUGAGGAUCACCCAUGUAGGAUAUGGUAGGCAUAGCUUACUAGAAGGAUAGAGUGAUU |  |  | 0.0965 µM | 0.0679 µM
AUAUCACAAUUAGAACCAAUACGAACAUGAGGAUCACCCAUGUAGGAUAUGCUAGAAGUUGUGUUGCAGAAGGACAUAUACAUU |  |  | 0.00763 µM | 0.00663 µM
ACCUCACACGUCAGGAUAUGCCUGCGGAUAUGCGGGUAGAAGGGACAUGAGGAUCACCCAUGUCUUUCGUGAUU |  |  | 0.0158 µM | 0.0211 µM
UGAGCCUCGUGAGGAUAUACAUGAGGAUCACCCAUGUAGUAAAGUGAACGGAGGAAACUCCGAAUGUAGAAGGCACGAGGCUCA |  |  | 0.0132 µM | 0.0858 µM
UCGAUAAGGAGAGGAUAUGGACAUGAGGAUCACCCAUGUACAUGGGAAUAUAUUCUGAAUUUUUACUAGAAGGCUUACAUAAAU |  |  | 0.0208 µM | 0.0171 µM
AGACUGCGUAGAAUUAGCAGCCGACAGGAUAUGACAUGAGGAUCACCCAUGUGAACUACAAAGGAUCAGAAGGGUCACGACACA |  |  | 0.0201 µM | 0.0244 µM
GUGUACAGAGGAUAUACAUGAGCUAGGAAACUAGCAACUUCACAUGAGGAUCACCCAUGUAGAAGGCUGUACAC |  |  | 0.026 µM | 0.128 µM
UUUCGUCUCGAGAAGGUCUAUCGACAUGAGGAUCACCCAUGUUGCCAUGGAAGGAUAUCGAAGGCAGCACGGGAAAUAGUCCGG | 0.0783 µM | 0.014 µM |  | 
CGUGUCGUAUGAGGAUAUGGUCAGCUUUGCUGACCAGAAGGCAUGUCAAUAGACAUGAGGAUCACCCAUGUAGUAAAGACACGA | 0.378 µM | 0.0406 µM |  | 
UUUGCAACAUGAGGAUCACCCAUGUAGGAUAUCGCUAUUGUAAUCAUGAAACAUGAUUACAAUAGCGAGAAGGACAUAUGUCCC |  |  | 0.00756 µM | 0.00859 µM
AAAACAUGAGGAUCACCCAUGUAUAGAUCGAUUAUUAGGAGUGAGGAUAUGCAAGUUAUAAGGUAGCAGAAGGCACUGGGAAAA | 0.0257 µM | 0.0248 µM |  | 
GGUACCAUCGCAGGAUAUGCUUUCCUUUGGGAAGCAGAAGGGUGUAACAUGAGGAUCACCCAUGUGGUGCCAGGGCGUGAGCCU | 0.862 µM | 0.0487 µM |  | 
GAUAGGACAGAGAAGGACGUAGCUAGAGAUACUAGCAUAAGAACCUUUACAUGAGGAUCACCCAUGUAGGAUAUCUGUCCUAUC |  |  | 0.00588 µM | 0.00689 µM
AGGUAAACCACAGGAUAUGGCUAGCAUAGCUAGCCAGAAGGGUGGUCGAAACCAUGUAAAUACAUGAGGAUCACCCAUGUAUCC | 0.566 µM | 0.0753 µM |  | 
GUCUGGCUAGGAUAUACAGAAUCCACGAGUCGGUUGCCCUGACAUGAGGAUCACCCAUGUAGAAGGAGCGAGAA |  |  | 0.0179 µM | 0.0243 µM
UUCCUCGUUGUGAGGAUAUCGUAUUCUUUUUGUUACGAGAAGGCACAUGAGGAUCACCCAUGUUUCUUGAUGUU |  |  | 0.0195 µM | 0.0688 µM

Sequence | apparent Kd [1] | apparent Kd [2] | apparent Kd [3] | apparent Kd [4]
CUUUAGUGAGGAUAUCGGUAGUAAUACAAUAGUAUUACUACUGAGAAGGCACAUGAGGAUCACCCAUGUUCCUC |  |  | 0.0299 µM | 0.233 µM
AGCGGCGCAGACCACCGCAAAACCAGAAGGACAUGAGGAUCACCCAUGUAACAAAACAGGGCGGUGUAGGAUAUGGCAGACCCA |  |  | 0.00887 µM | 0.00771 µM
AAGCAGGUAAAUAAACUCAAUUACAUGAGGAUCACCCAUGUAUAGGAUAUCGUCAGGAAUACUGACGAGAAGGAUACAUCCUGC |  |  | 0.0177 µM | 0.0639 µM
AUUAUAUAGAAAGGAUAUUGAUUAUUAUUUUAACAUGAGGAUCACCCAUGUAGCCUUAUGUAUAACAAGAAGGUUCAUUUAUUA |  |  | 0.0759 µM | 0.0895 µM
AAUAUUUAUUGAGGAUAUUCAUACACUGUAUACGGAGAAGGCAAACAAUCAUGAGGACAUGAGGAUCACCCAUGUUGUGACCAU | 0.0198 µM | 0.0143 µM |  | 
CGCUGUCACGCAGGAUAUGCAAUGGAUUACAUUGCAGAAGGGCGAUCACAUGAGGAUCACCCAUGUGUAGACAGUGAAGAAGAG | 0.738 µM | 0.0458 µM |  | 
UUCAGCGAUCAAGGAUAUCUAUAUUCAUGAGGACAUGAGGAUCACCCAUGUUGAUUACCCAUGAGGGAGAAGGUGGACAUGAGG | 0.0401 µM | 0.0235 µM |  | 
UGUAUGGACAGAGGAUAUGCCGAUAGGAUCUAUUAUCGAAGAAUCCUCACAUGAGGAUCACCCAUGUAGAAGGCUGUCCAUACU |  |  | 0.00932 µM | 0.0358 µM
UUGUUAUAUGUAGGAUAUGCGUAUUAUUAUUAUGCAGAAGGACAUGAGGAUCACCCAUGUAUGUUGUUGUUAUAUAUUAUAUAU |  |  | 0.0229 µM | 0.0262 µM
UCCUUGUCCUGAGGAUAUCCGCGGUUCCCAAAAGGAGAAGGCAGGACAUGAGGAUCACCCAUGUACCCAGAACACGUGCAGAGU |  |  | 0.0146 µM | 0.0909 µM
AGUGUCAUCGAGAAGGCCUCAUGGACAUGAGGAUCACCCAUGUAAAAUGGGAGGAUAUCGAUGAUACAGCUACGUUUCGUAGCA | 0.226 µM | 0.0697 µM |  | 
UGAUAGGACAGAGGAUAUACAGAUAGGAUCUACUAUCAAACAGUCCUAACAUGAGGAUCACCCAUGUAGAAGGCUGUCCUAUCU |  |  | 0.0209 µM | 0.0792 µM
GUAUCUUAUGAGAAGGCGAUCAUGAAACAUGAUCGAGGAUAUCAUGUAAACAUGAGGAUCACCCAUGUAUGGGUAUUAUGGUAU | 0.095 µM | 0.0802 µM |  | 
GGAUUACAUGAGGAUCACCCAUGUGAGGAUAUCGAUGUCCUGUCUUUAGUGCGGGACUCGAGAAGGCACUUGGA |  |  | 0.048 µM | 0.159 µM
GCUGGUCGAGGAUAUACAUGACGUGCUUCGGCACGAGGUCUACAUGAGGAUCACCCAUGUAGAAGGCGACCAGC |  |  | 0.0308 µM | 0.225 µM
ACGACGAAAGUCGAACGAUGUAGCAGAAGGACAUGAGGAUCACCCAUGUCAGCUGUGACCAAAAUGUAGGAUAUGCUACAUCGA |  |  | 0.0711 µM | 0.0908 µM
AGAUCGAUUGUGAGGAUAUUGACCGGACGACCCAUCGAGAAGGCACAUGAGGAUCACCCAUGUGAGUCGGUUUA |  |  | 0.0149 µM | 0.0182 µM
CACAUGGUUACAGGAUAUGUUAGGUUGCUGUUUAUUGGAUAUUAAAUUAUUACAGAAGGGUAAUACAUGAGGAUCACCCAUGUG | 0.129 µM | 0.0295 µM |  | 
GAAGUUUCCUGAGGAUAUACAUGAGGAUCACCCAUGUAAUGCUUGACUUCAGUAGAAGGCGGGAAACGAAAUUUCGGUGAUCAG |  |  | 0.353 µM | 0.14 µM
UCAAUUUUGCGAGGAUAUCGACCAUUCCUCUUUACAUGAGGAUCACCCAUGUUCUUUUUCUACAACGAGAAGGCGCUCAUAGUU |  |  | 0.0555 µM | 0.0671 µM
GUAGCUAUCGGAGGAUAUUCAUACCGGAAAAGGACAUGAGGAUCACCCAUGUGGUGAAAGCCUUGGGAGAAGGCCGAUAGCUAC | 0.484 µM | 0.191 µM |  | 
GGGCCCGGAGGAUAUACAUGAGGAUCACCCAUGUACCCGGGUUUUAUUGGGCCCGGGUGUAGAAGGCCGGGCCC |  |  | 0.0131 µM | 0.0148 µM
GACUGAUUACAGAAGGUGUAAGACAUGAGGAUCACCCAUGUGUAAAAGGGUAUAUUUGAAUAUAACAAGGAUAUGUUUUAAUCA | 0.0751 µM | 0.0493 µM |  | 
AAUUAUUUACAGAAGGAGUAAGAUUAUGUAUUACUAGGAUAUGUUCACAUGAGGAUCACCCAUGUCAUUGUAGGUUUUUUAUGU |  |  | 0.012 µM | 0.00995 µM
AAAUCAGUAGGAUAUACGAUUUUAUGCUAGAUAGAGGAGCCACAUGAGGAUCACCCAUGUAGAAGGACUAGAUA |  |  | 0.0171 µM | 0.0199 µM
AGGUGAGCUCGAUGGCGACAUGAGGAUCACCCAUGUACGAUCAGAAGGGCUCGGGCAAGAAGUGGGCAGGAUAUGGUCGGUGCC |  |  | 0.00388 µM | 0.00451 µM
AGAAGACAUGAGGAUCACCCAUGUGGGAUUAUGGGAGGAUAUACAAAGACGAGAGUCAGAGUAGAAGGCCUAGGAC | 0.0656 µM | 0.0267 µM |  | 
